A word on the IC50: it is the concentration that inhibits the measured activity by half. As a reminder, the inhibition is the percentage by which the read-out fell short of the control. The term half-life denotes how long it takes for the measured level to halve.

From ChEMBL document CHEMBL4706575, “Nonpeptidic quinazolinone derivatives as dual nucleotide-binding oligomerization domain-like receptor 1/2 antagonists for adjuvant cancer chemotherapy” (Eur J Med Chem, 2020) come the findings set out here.

Data set [1] concerns the target T1, Nucleotide-binding oligomerization domain-containing protein 2 (Homo sapiens, UniProt Q9HC29). The data set is described as follows: Antagonist activity at NOD2 in HEK-Blue hNOD2 cells assessed as inhibition of MDP-induced NFkappaB activation-mediated SEAP release preincubated for 3 hrs followed by MDP addition and measured after 20 hrs by spectrophotometric method. Format: cell-based. In short, it runs like this: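 HEK-Blue hNOD2 cells preincubated 3 h with a range of concentrations, then MDP 100 ng/mL for 20 h. SEAP quantified. SRB assay run to exclude cytotoxicity. IC50 by nonlinear semi-logarithmic fit, mean ± SD, n = 3.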

Data set [2] deals with T2, Nucleotide-binding oligomerization domain-containing protein 1 (Homo sapiens, UniProt Q9Y239).
T2 sequence (Q9Y239 whole entry): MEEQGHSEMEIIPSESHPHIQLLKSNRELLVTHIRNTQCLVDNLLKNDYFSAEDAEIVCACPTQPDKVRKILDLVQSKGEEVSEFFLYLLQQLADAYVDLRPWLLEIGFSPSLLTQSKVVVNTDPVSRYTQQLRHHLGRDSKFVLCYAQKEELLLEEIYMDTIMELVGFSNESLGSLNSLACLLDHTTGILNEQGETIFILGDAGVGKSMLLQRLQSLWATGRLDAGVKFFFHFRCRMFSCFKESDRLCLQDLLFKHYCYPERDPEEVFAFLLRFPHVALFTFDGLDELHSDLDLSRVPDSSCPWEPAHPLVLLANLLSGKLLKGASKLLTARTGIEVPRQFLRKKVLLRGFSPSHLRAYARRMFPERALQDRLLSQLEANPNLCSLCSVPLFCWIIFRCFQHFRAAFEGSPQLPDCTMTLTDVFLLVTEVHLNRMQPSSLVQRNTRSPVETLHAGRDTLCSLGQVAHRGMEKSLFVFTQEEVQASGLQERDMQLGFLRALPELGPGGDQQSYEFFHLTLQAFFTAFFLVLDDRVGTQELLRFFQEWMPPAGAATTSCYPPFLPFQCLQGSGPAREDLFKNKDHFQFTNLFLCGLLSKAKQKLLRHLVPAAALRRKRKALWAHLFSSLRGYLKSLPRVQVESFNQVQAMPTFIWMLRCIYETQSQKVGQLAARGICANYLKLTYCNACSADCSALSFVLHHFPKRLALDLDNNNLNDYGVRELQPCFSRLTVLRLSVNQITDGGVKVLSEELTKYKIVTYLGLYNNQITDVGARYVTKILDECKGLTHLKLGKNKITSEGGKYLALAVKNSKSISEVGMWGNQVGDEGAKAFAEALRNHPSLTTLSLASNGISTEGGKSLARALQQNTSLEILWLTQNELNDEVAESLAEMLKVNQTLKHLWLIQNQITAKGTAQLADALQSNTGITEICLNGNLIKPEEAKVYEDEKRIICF
The data set is described as follows: Antagonist activity at NOD1 in HEK-Blue hNOD1 cells assessed as inhibition of C12-iE-DAP-induced NFkappaB activation-mediated SEAP release preincubated for 3 hrs followed by C12-iE-DAP addition and measured after 20 hrs by spectrophotometric method. Format: cell-based.

The target in data set [3] is T3, Nucleotide-binding oligomerization domain-containing protein 1 (Homo sapiens) (UniProt Q9Y239).
T3 sequence (whole entry): T2 sequence (Q9Y239 whole entry)
Put plainly: Antagonist activity at NOD1 in HEK-Blue hNOD1 cells assessed as inhibition of C12-iE-DAP-induced NFkappaB activation-mediated SEAP release at 5 uM preincubated for 3 hrs followed by C12-iE-DAP addition and measured after 20 hrs by spectrophotometric method relative to control. In kind it is cell-based. As to conditions: time 23.0 hrs.

The nature of data set [4]: Half life in mouse liver microsomes at 1.25 uM preincubated for 5 mins followed by NADPH generating system addition and measured for 120 mins by LC-MS/MS analysis. Format: ADME, Microsome. In short, it runs like this:
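Mouse liver microsomes (1.25 mg/mL protein) in 100 mM phosphate pH 7.4 with 1.25 µM compound, preincubated 5 min at 37 °C. Reaction started with NADPH-generating system (1 mM NADP, 10 mM MgCl2, 10 mM G6P, 0.5 U/mL G6PDH). Sampled at 0–120 min, quenched with MeOH/ACN 1:1, analysed by LC-MS/MS.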
In general terms: Liver microsomes are a subcellular fraction often used to study metabolism.

The target in data set [5] is T1, Nucleotide-binding oligomerization domain-containing protein 2. The data set is described as follows: Antagonist activity at recombinant human NOD2 expressed in HEK293 cells assessed as inhibition of MDP-induced IL8 release measured after 24 hrs by HTRF assay. In kind it is cell-based. (In TR-FRET formats the signal depends on donor and acceptor labels being close together.)

Data set [6] has as its target T2, Nucleotide-binding oligomerization domain-containing protein 1. The data set is described as follows: Antagonist activity at recombinant human NOD1 expressed in HEK293 cells assessed as inhibition of C12-iE-DAP-induced IL8 release measured after 24 hrs by HTRF assay. Format: cell-based.

T1 sequence (Q9HC29 whole entry, the tested form may be a part): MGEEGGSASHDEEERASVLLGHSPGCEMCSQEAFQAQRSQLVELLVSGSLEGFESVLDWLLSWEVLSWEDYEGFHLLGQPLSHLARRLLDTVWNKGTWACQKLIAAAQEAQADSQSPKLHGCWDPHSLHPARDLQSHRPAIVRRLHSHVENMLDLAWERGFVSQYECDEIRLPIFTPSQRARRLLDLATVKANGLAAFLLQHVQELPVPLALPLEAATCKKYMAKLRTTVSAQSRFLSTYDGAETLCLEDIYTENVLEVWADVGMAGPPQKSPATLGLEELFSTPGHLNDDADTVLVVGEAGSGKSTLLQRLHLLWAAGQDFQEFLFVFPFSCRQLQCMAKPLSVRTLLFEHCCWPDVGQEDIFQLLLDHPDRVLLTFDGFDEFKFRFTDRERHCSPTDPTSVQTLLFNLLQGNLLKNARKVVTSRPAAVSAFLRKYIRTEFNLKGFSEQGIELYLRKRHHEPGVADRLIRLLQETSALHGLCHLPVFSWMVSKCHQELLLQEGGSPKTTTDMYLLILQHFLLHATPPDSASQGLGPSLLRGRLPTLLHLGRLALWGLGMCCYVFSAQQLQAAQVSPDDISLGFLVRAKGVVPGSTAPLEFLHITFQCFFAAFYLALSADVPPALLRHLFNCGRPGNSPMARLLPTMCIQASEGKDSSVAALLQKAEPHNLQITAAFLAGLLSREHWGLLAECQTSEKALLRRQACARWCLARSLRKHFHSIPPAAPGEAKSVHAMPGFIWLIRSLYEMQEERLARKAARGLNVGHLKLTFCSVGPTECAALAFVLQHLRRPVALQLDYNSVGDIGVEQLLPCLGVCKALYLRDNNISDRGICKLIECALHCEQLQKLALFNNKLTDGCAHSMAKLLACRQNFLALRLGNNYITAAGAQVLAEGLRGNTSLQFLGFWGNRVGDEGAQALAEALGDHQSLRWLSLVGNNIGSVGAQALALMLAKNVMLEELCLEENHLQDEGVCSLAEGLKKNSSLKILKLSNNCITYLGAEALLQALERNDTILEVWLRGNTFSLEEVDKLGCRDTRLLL

As for `O=C(NCCCOc1ccc(C(F)(F)F)cc1)c1cc2ncn(CC(=O)N3CCCCC3)c(=O)c2cc1-c1cccc(Cl)c1`, the IC50 in data set [1] and in data set [2] was 0.8 µM in each case. Besides, in data set [3] (filed as antagonist), the inhibition amounted to 93.2%. Also, the half-life at 1.25 µM in data set [4] was determined as 15.6 min.

Regarding `COC(=O)Cn1cnc2cc(NC(=O)CCCOc3ccc(C(F)(F)F)cc3)c(Oc3cccc(N4CCOCC4)c3)cc2c1=O`, the IC50 in data set [2] came to 1.38 µM. The inhibition in data set [3] (filed as antagonist) was determined as 91.2%. The compound also came in with a half-life at 1.25 µM in data set [4] of 9.6 min.

With `O=C(NCCOCc1ccc(C(F)(F)F)cc1)c1cc2nc[nH]c(=O)c2cc1-c1cccc(Cl)c1`, in data set [2], the IC50 was 1.34 µM. Further, the inhibition in data set [3] (filed as antagonist) came out at 64.4%. The compound also came in with a half-life at 1.25 µM in data set [4] of 22.9 min.

`O=C(CCCOc1ccc(C(F)(F)F)cc1)Nc1cc2nc[nH]c(=O)c2cc1Oc1cccc(N2CCOCC2)c1`: the IC50 in data set [2] came out at 2.48 µM. In addition, in data set [3] (filed as antagonist), the inhibition came to 65.4%. Moreover, the half-life at 1.25 µM in data set [4] is 10.1 min.

As for `O=C(COCc1ccc(C(F)(F)F)cc1)Nc1cc2ncn(CC(=O)N3CCCC(F)(F)C3)c(=O)c2cc1Oc1cccc(N2CCOCC2)c1`, the results for the IC50 in data set [1] and in data set [2] were 0.5 µM and 0.54 µM, respectively. Further, in data set [3] (filed as antagonist), the inhibition amounted to 88.2%. This compound also came in with a half-life at 1.25 µM in data set [4] of 12.9 min.

On to `O=C(O)Cn1cnc2cc(C(=O)NCCCOc3ccc(C(F)(F)F)cc3)c(-c3cccc(Cl)c3)cc2c1=O`, for which the inhibition in data set [3] is 22%. The half-life at 1.25 µM in data set [4] came to 22.9 min.

Take `CCc1ccc(S(=O)(=O)Nc2cc(-n3c(C)nc4ccccc4c3=O)ccc2F)s1`: the IC50 in data set [5] is above 50 µM.

With `O=C(Cn1c(CCNC(=O)c2ccccc2)nc2ccccc21)Nc1ccc2c(c1)CCC2`, the IC50 was above 50 µM in data set [6] and 3.3 µM in data set [5].
